Columns and labels:
[1] = Chemical stability in RPMI-1640 culture medium at 2 uM up to 6 days by HPLC analysis; type: physicochemical; settings: 144 h
[2] = Chemical stability assessed as enzymatic hydrolysis half life in RPMI-1640 culture medium containing heat non-inactivated fetal bovine serum by HPLC analysis; type: physicochemical; settings: cattle
How it was run: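 Enzymatic hydrolysis by phosphoesterases was followed in RPMI-1640 containing heat non-inactivated FBS (RPMI/FBS 9:1, v/v).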

[3] = test system: Human immunodeficiency virus 1; experiment: Antiviral activity against efavirenz-resistant HIV1 infected in human MT4 cells assessed as protection from virus-induced cytopathogenicity after 4 days by MTT assay; type: functional, organism-based; settings: Human immunodeficiency virus 1, MT4, 96 h
How it was run: (§1)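 MT-4 cells, acutely infected at m.o.i. 0.01, were used to read inhibition of HIV-1-induced cytopathogenicity. Compounds were made as 100 mM DMSO stocks and diluted in culture medium. Viability was read by MTT. EC50 is the concentration giving 50% protection, as the mean (+SD) of three independent determinations.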

[4] = test system: Human immunodeficiency virus 1; experiment: Antiviral activity against MDR1-resistant HIV1 infected in human MT4 cells assessed as protection from virus-induced cytopathogenicity after 4 days by MTT assay; type: functional, organism-based; settings: Human immunodeficiency virus 1, MT4, 96 h; how it was run: as §1
[5] = test system: Human immunodeficiency virus 1; experiment: Antiviral activity against non-nucleoside reverse transcriptase inhibitor-resistant HIV1 bearing reverse transcriptase A17 (K103N, Y181C) mutation infected in human MT4 cells assessed as protection from virus-induced cytopathogenicity after 4 days by MTT assay; type: functional, organism-based; settings: Human immunodeficiency virus 1, MT4, 96 h; how it was run: as §1
[6] = Chemical stability assessed as chemical hydrolysis half life in RPMI-1640 culture medium by HPLC analysis; type: physicochemical
How it was run: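 Chemical hydrolysis of the compounds was followed in RPMI-1640 medium alone.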

[7] = Cytotoxicity against human MT4 cells after 96 hrs by MTT assay; type: cell-based
How it was run: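 Exponentially growing mock-infected MT-4 cells were seeded at 1 × 10⁵ cells/ml in RPMI-1640 with 10% FCS, penicillin G and streptomycin. They were incubated with serial compound dilutions at 37 °C in humidified 5% CO₂, and viability was read by MTT after 96 h. CC50 is the concentration reducing viability by 50%, as the mean of three independent determinations.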

[8] = Selectivity index, ratio of CC50 for human MT4 cells to EC50 for HIV1 3B; type: toxicity, cell-based; settings: read-out: Ratio CC50/EC50
[9] = test system: Human immunodeficiency virus 1; experiment: Antiviral activity against azidothymidine-resistant HIV1 infected in human MT4 cells assessed as protection from virus-induced cytopathogenicity after 4 days by MTT assay; type: functional, organism-based; settings: Human immunodeficiency virus 1, MT4, 96 h; how it was run: as §1
[10] = test system: Human immunodeficiency virus 1; experiment: Antiviral activity against non-nucleoside reverse transcriptase inhibitor-resistant HIV1 bearing reverse transcriptase N119 (Y181C) mutation infected in human MT4 cells assessed as protection from virus-induced cytopathogenicity after 4 days by MTT assay; type: functional, organism-based; settings: Human immunodeficiency virus 1, MT4, 96 h; how it was run: as §1
[11] = test system: Human immunodeficiency virus 1; experiment: Antiviral activity against HIV1 3B infected in human MT4 cells assessed as protection from virus-induced cytopathogenicity after 4 days by MTT assay; type: functional, organism-based; settings: Human immunodeficiency virus 1, 3B, MT4, 96 h; how it was run: as §1

SMILES | Stability [1] | half-life [2] | EC50 [3] | EC50 [4] | EC50 [5] | half-life [6] | CC50 at 96 h [7] | selectivity ratio [8] | EC50 [9] | EC50 [10] | EC50 [11]
O=c1ccn([C@H]2CC[C@@H](COP(=O)(O)Oc3ccncc3)O2)c(=O)[nH]1 | Stable | 23.6 h |  |  |  |  |  |  |  |  | 
Nc1ncnc2c1ncn2[C@H]1CC[C@@H](COP(=O)(O)Oc2cccnc2)O1 | Stable | 64.2 h |  |  |  |  |  |  |  |  | 
Cc1cn([C@H]2C[C@H](N=[N+]=[N-])[C@@H](COP(=O)(O)Oc3cccnc3Cl)O2)c(=O)[nH]c1=O | Stable | 16.3 h |  |  |  |  |  |  |  |  | 
Cc1ncccc1OP(=O)(OC[C@H]1O[C@@H](n2cc(C)c(=O)[nH]c2=O)C[C@@H]1N=[N+]=[N-])Oc1ccccc1 (some centres not stated) |  |  | 90 nM | 1600 nM | 60 nM | 82.5 h | > 100000 nM | > 1000 | 4700 nM | 80 nM | 100 nM
Cc1cn([C@H]2C[C@H](N=[N+]=[N-])[C@@H](COP(=O)(Oc3cccnc3)Oc3ccc(Cl)cc3Cl)O2)c(=O)[nH]c1=O (some centres not stated) |  |  | 10 nM | 100 nM | 8 nM | 6.6 h | > 100000 nM | > 10000 | 400 nM | 10 nM | 10 nM
Cc1cn([C@H]2C[C@H](N=[N+]=[N-])[C@@H](COP(=O)(Oc3cccnc3)Oc3cccnc3)O2)c(=O)[nH]c1=O |  |  | 10 nM | 100 nM | 3 nM | 4.92 h | > 100000 nM | > 10000 | 700 nM | 10 nM | 10 nM
O=c1ccn([C@H]2CC[C@@H](COP(=O)(Oc3ccncc3)Oc3cccnc3)O2)c(=O)[nH]1 (some centres not stated) |  |  | 7000 nM | ≥ 100000 nM | 5000 nM | 7 h | > 100000 nM | > 7 | > 100000 nM | 9000 nM | 14000 nM
Cc1ccc(OP(=O)(OC[C@H]2O[C@@H](n3cc(C)c(=O)[nH]c3=O)C[C@@H]2N=[N+]=[N-])Oc2ccccc2)cn1 (some centres not stated) |  |  | 70 nM | 1600 nM | 40 nM | 44.4 h | > 100000 nM | > 1110 | 7000 nM | 80 nM | 90 nM
Nc1ncnc2c1ncn2[C@H]1CC[C@@H](COP(=O)(Oc2ccccc2)Oc2cccnc2)O1 (some centres not stated) |  |  | 16000 nM | 50000 nM | 7000 nM | 88.8 h | > 100000 nM | > 4 | 42000 nM | 30000 nM | 23000 nM
O=c1ccn([C@H]2CC[C@@H](COP(=O)(Oc3ccccc3)Oc3ccncc3)O2)c(=O)[nH]1 (some centres not stated) |  |  | 2000 nM | 38000 nM | 2000 nM | 26.8 h | > 100000 nM | > 33 | 60000 nM | 4000 nM | 3000 nM
Cc1cn([C@H]2C[C@H](N=[N+]=[N-])[C@@H](COP(=O)(Oc3ccc(Cl)cc3)Oc3cccnc3)O2)c(=O)[nH]c1=O (some centres not stated) |  |  | 10 nM | 700 nM | 10 nM | 55 h | ≥ 100000 nM | > 3330 | 1900 nM | 40 nM | 30 nM
Nc1ncnc2c1ncn2[C@H]1CC[C@@H](COP(=O)(O)Oc2ccccc2)O1 | Stable | 36.1 h |  |  |  |  |  |  |  |  | 
O=c1ccn([C@H]2CC[C@@H](COP(=O)(Oc3ccccc3)Oc3cccnc3)O2)c(=O)[nH]1 (some centres not stated) |  |  | 20000 nM | > 100000 nM | 11000 nM | 64.2 h | > 100000 nM | > 2 | > 100000 nM | 30000 nM | 38000 nM
Cc1cn([C@H]2C[C@H](N=[N+]=[N-])[C@@H](COP(=O)(Oc3ccccc3)Oc3cccnc3)O2)c(=O)[nH]c1=O (some centres not stated) |  |  | 30 nM | 500 nM | 20 nM | 50.2 h | > 100000 nM | > 2000 | 2300 nM | 40 nM | 50 nM
Cc1ncccc1OP(=O)(O)OC[C@H]1O[C@@H](n2cc(C)c(=O)[nH]c2=O)C[C@@H]1N=[N+]=[N-] | Stable | 15.8 h |  |  |  |  |  |  |  |  | 
Cc1cn([C@H]2C[C@H](N=[N+]=[N-])[C@@H](CO)O2)c(=O)[nH]c1=O [ZIDOVUDINE] |  |  | 10 nM | 100 nM | 10 nM |  | 60000 nM | > 6000 | 600 nM | 10 nM | 
